Here are results for two compounds from ChEMBL document CHEMBL1806372, “Cytotoxic ring A-modified steroid analogues derived from Grundmann's ketone” (Eur J Med Chem, 2011).

Format in all cases: functional
One assay concerns SK-MEL-28. Briefly: Cytotoxicity against human SK-MEL-28 cells after 48 hrs by sulforhodamine B assay. Particulars: SK-MEL-28, 48 h, read-out: LC50 (the source's name). The essentials:
(§1)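 NCI 60 human tumour cell line panel run to the NCI protocol. GI50, TGI and LC50 come from log concentration vs % growth inhibition curves for each cell line. Lines insensitive at the top concentration are reported with ">".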
For orientation: The SRB assay estimates cell density from bound dye.

The next assay relates to KM12. Briefly: Cytotoxicity against human KM12 cells after 48 hrs by sulforhodamine B assay. Particulars: KM12, 48 h, read-out: LC50 (the source's name). A digest of the protocol:
as §1

For assay [1], the system named is OVCAR-5. As to the kind of experiment: Cytotoxicity against human OVCAR5 cells after 48 hrs by sulforhodamine B assay. Particulars: OVCAR-5, 48 h, read-out: LC50 (the source's name). The essentials:
as §1

The subject of assay [2] is HOP-92. As to the kind of experiment: Growth inhibition of human HOP92 cells after 48 hrs by sulforhodamine B assay. The following applies: HOP-92, 48 h. A digest of the protocol: (§2)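 From log concentration versus % growth curves, GI50 (50% decrease in net growth), TGI (total growth inhibition) and LC50 (net 50% loss of initial cells) are derived for each line.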
A further assay deals with K562. As to the kind of experiment: Cytotoxicity against human K562 cells after 48 hrs by sulforhodamine B assay. Particulars: K562, 48 h, read-out: LC50 (the source's name). A digest of the protocol: as §1
For a further assay, the system named is HOP-62. As to the kind of experiment: Cytotoxicity against human HOP62 cells after 48 hrs by sulforhodamine B assay. The following applies: HOP-62, 48 h, read-out: LC50 (the source's name). The essentials: as §1
A further assay relates to Burkholderia gladioli. Briefly: Antibacterial activity against Pseudomonas antimicrobica assessed as zone of inhibition at 5 uL and 32 degC after 36 hrs by disk diffusion method. The essentials:
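Disc diffusion on AC agar, each strain spread evenly over the medium; test compounds given as 1% (w/v) DMSO solutions. Plates covered and incubated 36 h at 32 °C, then the diameter of the zone of inhibited growth measured in mm. Tetracycline served as antibacterial reference.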

The next assay has as its system SW-620. Briefly: Cytotoxicity against human SW620 cells after 48 hrs by sulforhodamine B assay. Particulars: SW-620, 48 h, read-out: LC50 (the source's name).
Assay [3] relates to OVCAR-5. As to the kind of experiment: Growth inhibition of human OVCAR5 cells after 48 hrs by sulforhodamine B assay. Particulars: OVCAR-5, 48 h. The essentials: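 GI50, TGI and LC50 were derived from log concentration versus % growth inhibition curves for each cell line. GI50 is the concentration giving a 50% decrease in net cell growth. Insensitive lines are reported as greater than the highest concentration.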

The subject of a further assay is HCT-116. Briefly: Growth inhibition of human HCT116 cells after 48 hrs by sulforhodamine B assay. Particulars: HCT-116, 48 h. A digest of the protocol:
as §2

Assay [4] is described as follows: Growth inhibition of human Hs 578T cells after 48 hrs by sulforhodamine B assay. The essentials: as §2
For a further assay, the system named is HCT-15. Briefly: Growth inhibition of human HCT15 cells after 48 hrs by sulforhodamine B assay. Particulars: HCT-15, 48 h. A digest of the protocol: as §2
The test system of the next assay is NCI-H322M. Briefly: Cytotoxicity against human NCI-H322M cells after 48 hrs by sulforhodamine B assay. The following applies: read-out: LC50 (the source's name). The essentials: as §1
A further assay concerns EKVX. Briefly: Growth inhibition of human EKVX cells after 48 hrs by sulforhodamine B assay. The essentials:
as §2

Assay [5] has as its system HOP-92. As to the kind of experiment: Cytotoxicity against human HOP92 cells after 48 hrs by sulforhodamine B assay. Particulars: HOP-92, 48 h, read-out: LC50 (the source's name). The essentials: as §1
Another assay relates to ACHN. Briefly: Cytotoxicity against human ACHN cells after 48 hrs by sulforhodamine B assay. Particulars: read-out: LC50 (the source's name). The essentials: as §1
The subject of a further assay is SK-MEL-5. Briefly: Cytotoxicity against human SK-MEL-5 cells after 48 hrs by sulforhodamine B assay. The following applies: SK-MEL-5, 48 h, read-out: LC50 (the source's name). A digest of the protocol:
as §1

The test system of another assay is MDA-MB-468. Briefly: Cytotoxicity against human MDA-MB-468 cells after 48 hrs by sulforhodamine B assay. Particulars: MDA-MB-468, 48 h, read-out: LC50 (the source's name). A digest of the protocol:
as §1

A further assay concerns 786-0. Briefly: Cytotoxicity against human 786-0 cells after 48 hrs by sulforhodamine B assay. Particulars: 786-0, 48 h, read-out: LC50 (the source's name). The essentials:
as §1

The test system of a further assay is MCF7. As to the kind of experiment: Cytotoxicity against human MCF7 cells after 48 hrs by sulforhodamine B assay. The following applies: MCF7, 48 h, read-out: LC50 (the source's name). A digest of the protocol: as §1
The subject of a further assay is CAKI-1. As to the kind of experiment: Cytotoxicity against human Caki1 cells after 48 hrs by sulforhodamine B assay. The following applies: CAKI-1, 48 h, read-out: LC50 (the source's name). The essentials: as §1
The test system of a further assay is RXF 393. Briefly: Cytotoxicity against human RXF393 cells after 48 hrs by sulforhodamine B assay. The following applies: RXF 393, 48 h, read-out: LC50 (the source's name). The essentials:
as §1

A further assay concerns A498. Briefly: Cytotoxicity against human A498 cells after 48 hrs by sulforhodamine B assay. The following applies: A498, 48 h, read-out: LC50 (the source's name). The essentials: as §1
Another assay has as its system U-251. Briefly: Cytotoxicity against human U251 cells after 48 hrs by sulforhodamine B assay. Particulars: U-251, 48 h, read-out: LC50 (the source's name).

Activity calls are given as the source filed them. The rule behind the calls is not given here.

For orientation: GI50 means the concentration at which growth is held to half of that of the control. Read a high GI50 as less potent growth inhibition. The TGI is the concentration at which net growth stops. Higher therefore signals lower sensitivity of the cells. In the case of `CC(C)CCC[C@@H](C)[C@H]1CC[C@H]2C3=CC[C@@H]4C(=O)C=CC(=O)[C@@H]4[C@@H]3CC[C@]12C`, the CC50 in the assay on SK-MEL-28, with KM12, with OVCAR-5 [1], in the assay on K562, in the assay with HOP-62 and in the assay with SW-620 was greater than 100 µM each time. Moreover, the CC50 in the assay on NCI-H322M is greater than 100 µM. For the same compound, the GI50 in the assay on HOP-92 [2] was 0.028 µM; in the assay with OVCAR-5 [3] it was 0.212 µM; in the assay with HCT-116, 0.055 µM; in assay [4] it was 0.817 µM; in the assay on HCT-15, 0.212 µM; with EKVX, 0.545 µM. In addition, the TGI is 0.086 µM in the assay on HOP-92 [2]; greater than 100 µM in the assay with OVCAR-5 [3]; 1.03 µM in the assay on HCT-116; greater than 100 µM in assay [4]; greater than 100 µM with EKVX. For the same compound, the “diameter of the inhibition zone (DIZ)” value in the assay on Burkholderia gladioli was “inactive”.
With `CC(C)CCC[C@@H](C)[C@H]1CC[C@H]2C3=CCn4c(=O)ccc(=O)n4[C@@H]3CC[C@]12C`, the CC50 was 3.76 µM in the assay with HOP-92 [5]; 4.14 µM in the assay on SK-MEL-28; 5.19 µM in the assay with ACHN; 4.44 µM in the assay on KM12; 4.52 µM with SK-MEL-5; 9.42 µM in the assay with MDA-MB-468. Besides, the CC50 with OVCAR-5 [1] was 7.84 µM; in the assay on K562, greater than 100 µM; with 786-0 it was 4.43 µM; with HOP-62, 5.33 µM; in the assay with MCF7 it was 4.26 µM; with CAKI-1 it was 3.47 µM. The CC50 in the assay with RXF 393 is 5.43 µM; in the assay with SW-620 it was 5.33 µM; in the assay with A498 it was 4.87 µM; in the assay on NCI-H322M it was 5.84 µM; with U-251 it was 4.18 µM. The GI50 amounted to 0.175 µM in the assay with HOP-92 [2]; 1.05 µM in the assay on OVCAR-5 [3]; 0.142 µM in the assay on HCT-116; 1.8 µM in assay [4]; 0.418 µM with HCT-15; 1.03 µM in the assay on EKVX. The TGI is 1.03 µM with HOP-92 [2]; 2.87 µM with OVCAR-5 [3]; 0.291 µM in the assay with HCT-116; 4.79 µM in assay [4]; 2.22 µM in the assay with HCT-15; 2.75 µM with EKVX.
